PRMT1 inh – blocks human protein arginine methyltransferase 1 | Q99873 | recombinant PRMT1, activity-based probe fluorescence polarization | inhibition, % at 2.79 µM | 370,000 tested, 1.3% active | AID 652257;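 active = inhibition above about 21% made by adding two undisclosed values, limit read from the data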
A3A deaminase – blocks human APOBEC3A ssDNA deamination; P31941; recombinant A3A, FAM/TAMRA ssDNA deamination fluorescence; inhibition, % at 20 µM; 330,000 tested, 0.41% active; AID 493011;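 active = at least 40% inhibition at 20 µM here, with at most 30% in a related deaminase screen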;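 also: plate controls were A3A with DMSO for no effect and wells lacking A3A enzyme for full effect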
Target sequence (P31941 whole entry, looked up): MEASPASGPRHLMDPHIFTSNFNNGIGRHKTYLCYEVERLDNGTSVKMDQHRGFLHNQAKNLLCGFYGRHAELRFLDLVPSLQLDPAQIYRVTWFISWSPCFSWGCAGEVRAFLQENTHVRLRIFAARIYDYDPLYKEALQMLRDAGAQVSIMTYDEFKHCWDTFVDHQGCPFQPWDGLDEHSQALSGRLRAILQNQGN
ABHD5-PLIN5 inh – ABHD5-PLIN5 protein interaction inhibition; Q00G26+Q8WTS1; Split G. princeps luciferase complementation, luminescence, 4 h; inhibition, % at 4 µM; 360,000 tested, 0.78% active; AID 602281;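 active = inhibition above the mean inhibition across every tested compound plus 3 SD, cut at about 22% in these data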;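 also: 0% = DMSO only wells and the 100% control is not disclosed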
NS3 helicase inh – blocks Hepatitis C virus NS3 helicase unwinding | NS3 helicase DNA unwinding, Cy5 molecular beacon fluorescence | inhibition, % at 10.9 µM | 290,000 tested, 0.56% active;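 active = inhibition above the mean of all tested compounds plus 3 SD, set per campaign, cut at about 35% in these data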;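 also: 0% = DMSO wells and 100% = thioflavine S control wells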
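Material: hepatitis C virus NS3 helicase domain fragment enzyme; measured by: Cy5 fluorescence, 0 and 60 min reads; control set: DMSO and thioflavine S; incubation: 60 min unwinding reaction at 25 °C after ATP addition; read-out basis: % inhibition from 60/0 min fluorescence ratio, DMSO 0%, thioflavine S 100%; repeats: singlicate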
APOBEC3G inh – blocks human APOBEC3G single-stranded DNA deamination. recombinant A3G, ssDNA deamination FAM/TAMRA fluorescence. inhibition, % at 20 µM. 330,000 tested, 0.28% active;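 active = inhibition of at least 40% at 20 µM, with no more than 30% in the related APOBEC3A deaminase screen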;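 also: plate controls were DMSO wells with A3G for no effect and wells lacking A3G enzyme for full effect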
Target sequence (Q9HC16 whole entry, looked up): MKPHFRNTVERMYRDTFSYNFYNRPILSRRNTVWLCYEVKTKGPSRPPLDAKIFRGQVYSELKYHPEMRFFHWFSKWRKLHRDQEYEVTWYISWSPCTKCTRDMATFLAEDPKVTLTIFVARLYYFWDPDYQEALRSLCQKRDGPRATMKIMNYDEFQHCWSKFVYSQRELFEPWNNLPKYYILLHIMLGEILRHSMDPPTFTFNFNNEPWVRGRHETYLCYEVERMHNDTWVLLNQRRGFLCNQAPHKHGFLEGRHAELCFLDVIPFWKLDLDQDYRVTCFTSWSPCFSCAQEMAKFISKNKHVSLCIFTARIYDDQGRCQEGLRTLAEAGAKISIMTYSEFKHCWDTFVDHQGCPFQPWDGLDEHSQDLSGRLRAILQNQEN
HCV core dimer – HCV core protein dimerization inhibition; TR-FRET GST/Flag-core106 dimerization, 1536-well; inhibition, % at 5 µM; 300,000 tested, 0.33% active;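 active = inhibition above the mean of all tested compounds plus 3 SD, set per screening campaign, cut at about 45% in these data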
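assay system = GST-tagged and Flag-tagged HCV core protein residues 1-106 | controls = unlabelled core106 and no-GST-core106 wells | incubation = compound-protein-antibody incubation 4 h at 22.5 °C | probe or stimulus = Eu donor and XL665 acceptor anti-tag antibodies | read-out = % inhibition based on acceptor/donor emission ratio | signal = TR-FRET 671 and 617 nm emission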
A3A conf – confirmation of human APOBEC3A DNA deaminase inhibitors | shares compounds with A3A deaminase | recombinant A3A, ssDNA deaminase UDG fluorescence assay | inhibition, % at 20 µM | 1,400 tested, 63% active | AID 493151;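 active = inhibition reaching a set limit, 80% of the first screen's cutoff, at 20 µM in any replicate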;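 also: plate controls were DMSO wells with A3A for no effect and wells lacking A3A enzyme for full effect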
UDG ctr A3A – counter-screen for APOBEC3A inhibitors: UDG | shares compounds with A3A deaminase | UDG counterscreen, FAM/TAMRA uracil oligo fluorescence | inhibition, % at 20 µM | 1,000 tested, under 10 active | AID 504714; call rule not given here
The depositor's hits bear a star; . = no result shown. The list is not random: actives were taken first. Their share in the collection is about 2.9%.

SMILES	PRMT1 inh	A3A deaminase	ABHD5-PLIN5 inh	NS3 helicase inh	APOBEC3G inh	HCV core dimer	A3A conf	UDG ctr A3A
Oc1cccc(-c2nc3ccccc3s2)c1	1.5	-1.2	-17.1	-3.9	-1.7	-4.7	.	.
CCc1ccc(/C=C/c2c[nH]c3ccccc23)[n+](CC)c1	1.9	64.5*	-2.3	-6.9	20.0	-25.6	68.7*	0.0
O=C(CCn1c(=O)oc2cc(Cl)ccc21)Nc1ccc(N2CCOCC2)cc1	2.3	-2.8	-7.5	12.1	-1.9	7.6	.	.
CC1(C)Cc2c(ccc3ccccc23)/C(=C/C(=O)N2CCCCC2)N1	-1.8	-3.1	-0.5	-19.8	-3.6	17.9	.	.
COc1ccc(-c2nnc(SCC(=O)NC(=O)Cc3ccccc3)n2C)cc1	4.5	42.9*	4.0	.	10.0	.	20.8	.
CCCc1n(CC)c2ccccc2[n+]1CC(O)COC1CCCCC1 (stereo not drawn)	1.8	88.7*	0.2	12.0	14.7	-3.3	74.5*	1.9
CCCCn1c(N)c(N(CCOC)C(=O)c2cc(-c3ccc(OC)c(OC)c3)nc3ccccc23)c(=O)[nH]c1=O	2.6	51.9*	-4.5	.	9.4	0.1	39.9*	-0.9
COC(=O)C1=C(C)N(CC2CC2)C(=NCc2cccc(C(F)(F)F)c2)N[C@H]1c1ccccc1	.	37.8	0.9	.	19.4	.	.	.
COc1ccc(-c2c[n+](CC(=O)N3c4ccccc4Sc4ccccc43)c3n2CCC3)cc1	3.3	-0.8	11.7	-70.5	-5.1	-3.6	.	.
O=C1C2C3C=CC(C3)C2C(=O)N1c1ccncc1 (stereo not drawn)	-1.5	82.7*	1.9	7.9	-6.1	-0.5	-8.5	-4.0
COC(=O)C1=C(C)N(Cc2ccccc2)C(=NCCc2ccccn2)N[C@H]1c1cccc(F)c1	2.9	47.7*	3.7	-113.4	15.1	-3.6	63.0*	-3.7
CCOc1ccc(N(CC(=O)Nc2ccc(C)c(C)c2)S(C)(=O)=O)cc1	-1.1	46.1*	-0.7	-1.3	2.8	-1.5	1.8	.
O=C(CN1CCOCC1)N/N=C/c1ccc(-c2ccc(C(=O)O)cc2)o1	3.4	43.3*	-6.2	9.2	17.1	-0.4	84.8*	5.6
COc1cc(/C=C/c2[nH]c(=O)[nH]c(=O)c2[N+](=O)[O-])ccc1OCCC(C)C	3.4	1.0	-1.1	3.7	0.6	14.6	.	.
CCC(C)N(C(=O)COC(=O)c1ccc(N)c([N+](=O)[O-])c1)C1CCS(=O)(=O)C1 (stereo not drawn)	5.2	.	10.1	.	.	.	.	.
CC(C)Oc1cc(F)ccc1-c1cc(C(=O)NCC2CCCCC2)[nH]n1	0.9	.	-2.0	.	.	.	.	.
N#C/C(=C\c1c(N2CCCCCC2)nc2ccccn2c1=O)C(=O)NC1CCS(=O)(=O)C1 (stereo not drawn)	1.2	44.2*	4.9	-9.4	-8.8	-9.8	-3.5	-2.1
CCCOc1cccc(C2C(C(=O)c3cc4ccccc4o3)=C(O)C(=O)N2c2cc(C)on2)c1 (stereo not drawn)	0.3	57.4*	-30.6	29.3	-4.5	-14.9	-12.6	-0.9
COc1ccc(-c2nnc3sc(C4CCCCC4)nn23)cc1OC	5.4	49.4*	6.4	-9.1	16.3	5.1	30.4	.
C#CCOCCOCCOCCNc1nc(N2CCOCC2)nc(N2CCN(C(=O)[C@H](Cc3cc4ccccc4[nH]3)n3cc([C@@H](N)CC(C)C)nn3)CC2)n1	.	-0.9	15.6	-59.0	-4.9	-18.9	.	.
COc1ccccc1NC(=O)c1sc2nc(C)cc(C)c2c1N	-2.8	-4.3	2.3	.	-8.0	2.6	.	.
Cn1c2ccccc2c2cc(/C=N/NC(=O)c3cc(O)cc(O)c3)ccc21	1.5	54.7*	-11.8	23.2	20.4	15.1	60.4*	1.6
COc1ccc2[nH]c(O)c(N=O)c2c1	-0.7	54.1*	0.9	1.8	26.5	-19.7	53.3*	1.8
CC(=O)Nc1ccc(SCC(=O)c2cc(C)n(-c3ccccc3)c2C)cc1	3.9	-2.7	-4.3	-2.6	-3.8	6.3	.	.
CN(CC(=O)Nc1ccccc1Cl)C(=O)CN1C(=O)C2CCCCC2C1=O (stereo not drawn)	-7.5	-1.8	7.5	.	-0.1	-9.1	.	.
SMILES	PRMT1 inh	A3A deaminase	ABHD5-PLIN5 inh	NS3 helicase inh	APOBEC3G inh	HCV core dimer	A3A conf	UDG ctr A3A
C[C@H]1[C@@H](c2ccccc2)Oc2ccc(Cl)cc2S(=O)(=O)N1Cc1cccc(F)c1	3.1	.	.	.	.	.	.	.
COc1ccc(-n2nc3c(c2NC(=O)COc2ccccc2OC)CS(=O)(=O)C3)cc1	-2.6	.	6.5	.	.	.	.	.
CCN1C(=NCC(C)C)N[C@@H](c2cccc(C(F)(F)F)c2)C(C(=O)OC)=C1C	5.4	59.2*	-1.4	-59.7	10.0	-0.1	61.3*	.
CCCCN(Cc1ccccc1)C(=O)C1CCC(=O)N(CCc2ccccn2)C1 (stereo not drawn)	-0.9	-0.6	1.6	4.7	-10.2	-0.4	.	.
CCn1c(=O)n(CC)c2cc(NC(=O)C(C)c3ccccc3)c(Br)cc21 (stereo not drawn)	-0.8	54.5*	-9.1	-3.6	24.2	-7.0	26.1	.
O=C(CC1CC1)N[C@@H]1CC[C@@H](CCNS(=O)(=O)c2ccc(F)cc2)O[C@@H]1CO	0.2	.	-3.9	.	.	.	.	.
CCc1noc(C)c1C(=O)N(CCOC)c1c(N)n(CC(C)C)c(=O)[nH]c1=O	-2.8	42.8*	3.3	2.0	6.3	-4.9	1.5	.
Cc1cc(C)c2c(N)c(C(=O)NC3CCCC3)sc2n1	3.8	-0.3	-2.0	-10.1	3.1	-6.2	.	.
CCn1c(SCC(=O)N2CCN(c3ccc(Cl)cc3)CC2)nc2ccccc2c1=O	-0.1	44.5*	2.3	-4.2	18.2	11.1	66.4*	-1.2
C[N+]1(CCCOC(=O)C2(c3ccccc3)CCCC2)CCOCC1	-0.9	85.1*	3.2	-3.9	27.9	-0.5	69.3*	-2.6
CSC1=NCCN1CCOc1ccccc1	3.3	64.9*	3.2	2.0	15.8	-4.9	55.2*	-2.4
Cc1nc2cc(NC(=O)N3CCN(c4ccccn4)CC3)ccc2o1	1.6	-0.4	1.2	-0.7	-5.6	-1.9	.	.
COc1ccc(CSCC(=O)N/N=C/c2ccc(OCC(=O)N3CCCCC3)cc2)cc1	1.9	52.5*	4.5	-9.2	21.8	3.2	52.5*	-2.3
CCCc1cc(=O)oc2cc(OCC(=O)NCCCN3CCOCC3)ccc12	1.6	-2.5	2.6	-4.4	-0.9	-3.2	.	.
CCOC(=O)c1c(NC(=O)Cn2nc(C(F)(F)F)cc2C)sc(C)c1C	3.0	44.8*	-4.5	0.7	-6.0	-1.4	1.5	3.6
O=C(O)c1cc(Cl)c2c(c1)[C@@H]1C=CC[C@@H]1[C@H](c1ccc(S(=O)(=O)N3CCOCC3)cc1)N2	.	.	19.0	25.8	.	3.7	.	.
COc1ccc(OCc2cc(C(=O)O)c(C)o2)cc1	.	53.0*	.	6.5	7.6	-1.5	34.4*	.

High-throughput results as filed in PubChem.
